According to ChEMBL document CHEMBL2375290, “Nonclassical antifolates, part 3: synthesis, biological evaluation and molecular modeling study of some new 2-heteroarylthio-quinazolin-4-ones” (Eur J Med Chem, 2013):
Converted amounts (≈) assume the structure as drawn.

Tests used:
T47D = assay: Cytotoxicity against human T47D cells at 10 uM after 48 hrs by coulter counter analysis; format: functional; details: read-out: GI
Hs-578T = assay: Cytotoxicity against human Hs578T cells at 10 uM after 48 hrs by coulter counter analysis; format: functional; details: read-out: GI
MCF7 = assay: Cytotoxicity against human MCF7 cells at 10 uM after 48 hrs by coulter counter analysis; format: functional; details: MCF7, 48 h, read-out: GI
MDA-MB-231 = assay: Cytotoxicity against human MDA-MB-231 cells at 10 uM after 48 hrs by coulter counter analysis; format: functional; details: MDA-MB-231, 48 h, read-out: GI
PC-3 = assay: Cytotoxicity against human PC3 cells at 10 uM after 48 hrs by coulter counter analysis; format: functional; details: PC-3, 48 h, read-out: GI
UO-31 = assay: Cytotoxicity against human UO31 cells at 10 uM after 48 hrs by coulter counter analysis; format: functional; details: UO-31, 48 h, read-out: GI
RXF 393 = assay: Cytotoxicity against human RXF393 cells at 10 uM after 48 hrs by coulter counter analysis; format: functional; details: RXF 393, 48 h, read-out: GI
SN12C = assay: Cytotoxicity against human SN12C cells at 10 uM after 48 hrs by coulter counter analysis; format: functional; details: read-out: GI
A498 = assay: Cytotoxicity against human A498 cells at 10 uM after 48 hrs by coulter counter analysis; format: functional; details: A498, 48 h, read-out: GI
CAKI-1 = assay: Cytotoxicity against human Caki1 cells at 10 uM after 48 hrs by coulter counter analysis; format: functional; details: CAKI-1, 48 h, read-out: GI
[1] = Cytotoxicity against human NCI-ADR-RES cells at 10 uM after 48 hrs by coulter counter analysis; format: functional; details: read-out: GI
OVCAR-4 = assay: Cytotoxicity against human OVCAR4 cells at 10 uM after 48 hrs by coulter counter analysis; format: functional; details: OVCAR-4, 48 h, read-out: GI
UACC-62 = assay: Cytotoxicity against human UACC62 cells at 10 uM after 48 hrs by coulter counter analysis; format: functional; details: UACC-62, 48 h, read-out: GI
IGROV-1 = assay: Cytotoxicity against human IGROV1 cells at 10 uM after 48 hrs by coulter counter analysis; format: functional; details: IGROV-1, 48 h, read-out: GI
SK-MEL-5 = assay: Cytotoxicity against human SK-MEL-5 cells at 10 uM after 48 hrs by coulter counter analysis; format: functional; details: SK-MEL-5, 48 h, read-out: GI
Malme-3M = assay: Cytotoxicity against human MALME-3M cells at 10 uM after 48 hrs by coulter counter analysis; format: functional; details: read-out: GI
MDA-MB-435 = assay: Cytotoxicity against human MDA-MB-435 cells at 10 uM after 48 hrs by coulter counter analysis; format: functional; details: MDA-MB-435, 48 h, read-out: GI
SNB-75 = assay: Cytotoxicity against human SNB75 cells at 10 uM after 48 hrs by coulter counter analysis; format: functional; details: SNB-75, 48 h, read-out: GI
LOX IMVI = assay: Cytotoxicity against human LOXIMVI cells at 10 uM after 48 hrs by coulter counter analysis; format: functional; details: read-out: GI
SNB-19 = assay: Cytotoxicity against human SNB19 cells at 10 uM after 48 hrs by coulter counter analysis; format: functional; details: SNB-19, 48 h, read-out: GI
NCI-H522 = assay: Cytotoxicity against human NCI-H522 cells at 10 uM after 48 hrs by coulter counter analysis; format: functional; details: NCI-H522, 48 h, read-out: GI
SF-295 = assay: Cytotoxicity against human SF295 cells at 10 uM after 48 hrs by coulter counter analysis; format: functional; details: SF-295, 48 h, read-out: GI
NCI-H23 = assay: Cytotoxicity against human NCI-H23 cells at 10 uM after 48 hrs by coulter counter analysis; format: functional; details: NCI-H23, 48 h, read-out: GI
[2] = Cytotoxicity against human EKVX cells at 10 uM after 48 hrs by coulter counter analysis; format: functional; details: read-out: GI
NCI-H226 = assay: Cytotoxicity against human NCI-H226 cells at 10 uM after 48 hrs by coulter counter analysis; format: functional; details: NCI-H226, 48 h, read-out: GI
A549 = assay: Cytotoxicity against human A549/ATCC cells at 10 uM after 48 hrs by coulter counter analysis; format: functional; details: A549, 48 h, read-out: GI
RPMI-8226 = assay: Cytotoxicity against human RPMI8226 cells at 10 uM after 48 hrs by coulter counter analysis; format: functional; details: RPMI-8226, 48 h, read-out: GI
SR = assay: Cytotoxicity against human SR cells at 10 uM after 48 hrs by coulter counter analysis; format: functional; details: read-out: GI
MOLT-4 = assay: Cytotoxicity against human MOLT4 cells at 10 uM after 48 hrs by coulter counter analysis; format: functional; details: MOLT-4, 48 h, read-out: GI
CCRF-CEM = assay: Cytotoxicity against human CCRF-CEM cells at 10 uM after 48 hrs by coulter counter analysis; format: functional; details: read-out: GI
HL-60(TB) = assay: Cytotoxicity against human HL-60(TB) cells at 10 uM after 48 hrs by coulter counter analysis; format: functional; details: HL-60, 48 h, read-out: GI
Bacillus subtilis [3] = assay: Antimicrobial activity against Bacillus subtilis after 24 hrs by micro-dilution susceptibility method; format: functional
Summary of the method: (§1)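 Broth microdilution in Müller-Hinton broth against S. aureus IFO 3060, B. subtilis IFO 3007, E. coli IFO 3301 and P. aeruginosa IFO 3448. These are the same standard strains used in the disc-diffusion primary screen. Compounds were solubilized in DMSO. MIC recorded as the minimal inhibitory concentration.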

Staphylococcus aureus [4] = assay: Antimicrobial activity against Staphylococcus aureus after 24 hrs by micro-dilution susceptibility method; format: functional; summary of the method: as §1
Pseudomonas aeruginosa = assay: Antimicrobial activity against Pseudomonas aeruginosa at 200 ug after 24 hrs by agar disc diffusion method; format: functional; details: read-out: DIZ
Escherichia coli [5] = assay: Antimicrobial activity against Escherichia coli at 200 ug after 24 hrs by agar disc diffusion method; format: functional; details: read-out: DIZ
Micrococcus luteus = assay: Antimicrobial activity against Micrococcus luteus at 200 ug after 24 hrs by agar disc diffusion method; format: functional; details: read-out: DIZ
Bacillus subtilis [6] = assay: Antimicrobial activity against Bacillus subtilis at 200 ug after 24 hrs by agar disc diffusion method; format: functional; details: read-out: DIZ
Dihydrofolate reductase = target: T1, Dihydrofolate reductase (Bos taurus, UniProt P00376); assay: Inhibition of bovine DHFR after 2 mins by spectrophotometry
T1 sequence (P00376 whole entry): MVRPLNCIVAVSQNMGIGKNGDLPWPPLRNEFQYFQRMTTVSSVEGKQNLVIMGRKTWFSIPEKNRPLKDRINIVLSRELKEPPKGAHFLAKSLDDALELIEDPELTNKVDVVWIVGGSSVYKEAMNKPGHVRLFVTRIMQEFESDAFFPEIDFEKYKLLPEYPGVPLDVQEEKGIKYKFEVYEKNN

Staphylococcus aureus [7] = assay: Antimicrobial activity against Staphylococcus aureus at 200 ug after 24 hrs by agar disc diffusion method; format: functional; details: read-out: DIZ
Escherichia coli [8] = assay: Antimicrobial activity against Escherichia coli after 24 hrs by micro-dilution susceptibility method

Row | Structure (SMILES) | inhibition of growth at 10 µM (T47D) [%] | inhibition of growth at 10 µM (Hs-578T) [%] | inhibition of growth at 10 µM (MCF7) [%] | inhibition of growth at 10 µM (MDA-MB-231) [%] | inhibition of growth at 10 µM (PC-3) [%] | inhibition of growth at 10 µM (UO-31) [%] | inhibition of growth at 10 µM (RXF 393) [%] | inhibition of growth at 10 µM (SN12C) [%] | inhibition of growth at 10 µM (A498) [%] | inhibition of growth at 10 µM (CAKI-1) [%] | inhibition of growth at 10 µM [1] [%] | inhibition of growth at 10 µM (OVCAR-4) [%] | MIC (Bacillus subtilis [3]) [µg/mL] | MIC (Staphylococcus aureus [4]) [µg/mL] | zone of inhibition at 200 µg/disc (Pseudomonas aeruginosa) [mm] | zone of inhibition at 200 µg/disc (Escherichia coli [5]) [mm] | zone of inhibition at 200 µg/disc (Micrococcus luteus) [mm] | zone of inhibition at 200 µg/disc (Bacillus subtilis [6]) [mm] | IC50 (Dihydrofolate reductase) [µM] | zone of inhibition at 200 µg/disc (Staphylococcus aureus [7]) [mm] | also measured
1 | Nc1ncc(Sc2nc3ccc(Cl)cc3c(=O)n2-c2ccccc2)s1 | 19.1 | < 10 | 19 | 21.5 | 10.2 | < 10 | < 10 | < 10 | < 10 | 24.1 | < 10 | < 10 | 4 (≈ 10.3 µM) | 8 (≈ 20.7 µM) | 8 | 8 | 14 | 22 | 4 | 18 | inhibition of growth at 10 µM (UACC-62): < 10%; inhibition of growth at 10 µM (IGROV-1): < 10%; inhibition of growth at 10 µM (SK-MEL-5): < 10%; inhibition of growth at 10 µM (Malme-3M): < 10%; inhibition of growth at 10 µM (MDA-MB-435): < 10%; inhibition of growth at 10 µM (SNB-75): < 10%; inhibition of growth at 10 µM (LOX IMVI): 11.2%; inhibition of growth at 10 µM (SNB-19): < 10%; inhibition of growth at 10 µM (NCI-H522): 14%; inhibition of growth at 10 µM (SF-295): < 10%; inhibition of growth at 10 µM (NCI-H23): 10.9%; inhibition of growth at 10 µM [2]: 12.9%; inhibition of growth at 10 µM (NCI-H226): 25.7%; inhibition of growth at 10 µM (A549): < 10%; inhibition of growth at 10 µM (RPMI-8226): < 10%; inhibition of growth at 10 µM (SR): 29.1%; inhibition of growth at 10 µM (MOLT-4): < 10%; inhibition of growth at 10 µM (CCRF-CEM): < 10%; inhibition of growth at 10 µM (HL-60(TB)): < 10%
2 | COc1cc2nc(Sc3cc([N+](=O)[O-])ccc3C(=O)O)n(-c3ccccc3)c(=O)c2cc1OC | – | – | – | – | – | – | – | – | – | – | – | – | 4 (≈ 8.34 µM) | 8 (≈ 16.7 µM) | 8 | 22 | 8 | 20 | 10 | 18 | MIC (Escherichia coli [8]): 2 µg/mL (≈ 4.17 µM)
3 | COc1cc2nc(Sc3ncccc3C(=O)O)n(-c3ccccc3)c(=O)c2cc1OC | < 10 | < 10 | < 10 | < 10 | < 10 | 12 | < 10 | < 10 | < 10 | 17.7 | < 10 | < 10 | 4 (≈ 9.19 µM) | 4 (≈ 9.19 µM) | 8 | 22 | 15 | 22 | 7 | 20 | inhibition of growth at 10 µM (UACC-62): < 10%; inhibition of growth at 10 µM (IGROV-1): < 10%; inhibition of growth at 10 µM (SK-MEL-5): < 10%; inhibition of growth at 10 µM (Malme-3M): < 10%; inhibition of growth at 10 µM (MDA-MB-435): < 10%; inhibition of growth at 10 µM (SNB-75): < 10%; inhibition of growth at 10 µM (LOX IMVI): < 10%; inhibition of growth at 10 µM (SNB-19): < 10%; inhibition of growth at 10 µM (NCI-H522): 11.4%; inhibition of growth at 10 µM (SF-295): < 10%; inhibition of growth at 10 µM (NCI-H23): < 10%; inhibition of growth at 10 µM [2]: < 10%; inhibition of growth at 10 µM (NCI-H226): 12%; inhibition of growth at 10 µM (A549): < 10%; inhibition of growth at 10 µM (RPMI-8226): < 10%; inhibition of growth at 10 µM (SR): < 10%; inhibition of growth at 10 µM (MOLT-4): < 10%; inhibition of growth at 10 µM (CCRF-CEM): < 10%; inhibition of growth at 10 µM (HL-60(TB)): < 10%; MIC (Escherichia coli [8]): 2 µg/mL (≈ 4.59 µM)
